Data set [1] is described as follows: Lethal dose in mice (LD50) following i.p. dosing. As to conditions: mouse, in vivo, ip. Type of data set: toxicity, organism-based. In short, it runs like this: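 Acute toxicity tested in mice by the intraperitoneal route. LD50 is the dose killing 50% of treated mice, computed by Finney probit analysis; values are approximate.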
Data set [2] has as its system Rattus norvegicus. The data set can be described thus: Activity to evoke catalepsy in rats, by administering perorally at a dose of 20 mg/kg. Format: functional. As to conditions: route oral, read-out: Inhibition. In short, it runs like this: (§1)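 Rats fasted overnight and given oral doses in arabic gum suspension (10 mL/kg), 1 h before screening or 1 and 5 h before profile testing. Forelegs placed on a horizontal bar 7 cm high, three times at 5-min intervals. Immobility of at least 15 s counts as catalepsy. ED50 is the dose giving catalepsy in 50% of rats, by probit analysis. Parenthetical entries give the maximal dose and percent activity.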

In data set [3] the test system is Mus musculus. Kind of data set: Antagonistic activity against amphetamine-induced Hypermobility in mice, by administering perorally at a dose of 10 mg/kg. Type of data set: functional. As to conditions: route oral. The method, boiled down:
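Male mice in groups of five, fasted overnight, given oral drug in arabic gum suspension (10 mL/kg) 1 or 5 h ahead. Amphetamine 4 mg/kg ip given 30 min after drug. Ten minutes later locomotion is recorded for 15 min in a photocell actophotometer. ED50 is 50% reduction versus control hypermotility, by probit analysis. Parenthetical entries give the maximal dose and percent activity.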

Data set [4] concerns Mus musculus. The data set can be described thus: Inhibition of spontaneous motor activity in mice, by administering perorally at a dose of 10 mg/kg. To be noted: route oral. Type of data set: functional. In short, it runs like this: (§2)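 Mice in groups of five were dosed orally with gum arabic suspensions at 10 mL/kg after an overnight fast, with a vehicle control group. Locomotion was counted for 10 min in a photocell activity cage, in at least two groups per dose. ED50, by probit analysis, is the dose giving 50% inhibition against controls.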

Data set [5] deals with Rattus norvegicus. Kind of data set: Antagonistic activity against apomorphine-induced stereotypy in rats, by administering perorally at a dose of 20 mg/kg. As to conditions: route oral. Format: functional. The method, boiled down:
(§3)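 Male rats fasted overnight and given oral doses in arabic gum suspension (10 mL/kg) 1 h, or 1 and 5 h, before challenge. Apomorphine 3 mg/kg iv, with stereotypy observed 20 min later. ED50 is the dose inhibiting stereotypy in 50% of rats, per Janssen's method. Parenthetical entries give the maximal dose and percent activity.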

Data set [6] relates to Rattus norvegicus. The data set can be described thus: Activity to evoke catalepsy in rats, by administering perorally at a dose of 40 mg/kg. Type of data set: functional. As to conditions: route oral. The method, boiled down:
as §1

For data set [7], the system named is Mus musculus. The data set can be described thus: Inhibition of amphetamine-induced hypermobility in mice following p.o. administration. As to conditions: po. Format: functional. The method, boiled down: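 Compounds were given orally to male mice (gum arabic suspension, 10 mL/kg, fasted) in groups of five. Amphetamine 4 mg/kg ip followed 30 min later. After another 10 min, motility was recorded for 15 min with a photocell actophotometer. ED50, by probit analysis, is the dose giving 50% reduction against controls.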

Data set [8] deals with Mus musculus. Kind of data set: Inhibition of spontaneous motor activity in mice, by administering perorally at a dose of 40 mg/kg. Format: functional. To be noted: route oral. The method, boiled down: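 Mice fasted overnight, then dosed orally with compound (weighed as base) suspended in arabic gum, 10 mL/kg, with vehicle controls; 1 h pretreatment for screening tests, 1 or 5 h for others. Groups of five; locomotor activity counted 10 min in photocell activity cage, at least two groups per dose. ED50 = dose giving 50% inhibition versus controls, by probit analysis.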

The test system of data set [9] is Rattus norvegicus. Kind of data set: Antagonistic activity against apomorphine-induced stereotypy in rats, by administering perorally at a dose of 40 mg/kg. Format: functional. As to conditions: route oral. The method, boiled down: as §3
Data set [10] has as its system Rattus norvegicus. Kind of data set: Antagonistic activity against apomorphine-induced stereotypy in rats, by administering perorally. As to conditions: po. Type of data set: functional. The method, boiled down: as §3
Data set [11] concerns Mus musculus. The data set can be described thus: Inhibition of spontaneous motor activity in mice, by administering perorally. Format: functional. As to conditions: po. In short, it runs like this: as §2
Data set [12] concerns Rattus norvegicus. Kind of data set: Activity to evoke catalepsy in rats, by administering perorally at a dose 150 mg/kg. Format: functional. To be noted: route oral. In short, it runs like this:
as §1

A word on the LD50: it is the dose at which mortality reaches 50%. The inhibition in vivo is the relative decrease from the control value, in per cent. Read a low inhibition in vivo as a response near the control. `Oc1nc(-c2ccc(-c3ccccc3)cc2)c(CCN2CCN(c3ccccc3)CC2)o1` showed an LD50 in data set [1] of 750 mg/kg. In addition, the percent of rats showing catalepsy at 20 mg/kg in the data set with Rattus norvegicus [2] was determined as 0%. Besides, the inhibition in vivo at 10 mg/kg in the data set with Mus musculus [3] came out at 33%; in the data set on Mus musculus [4], 32%. This compound also gave an inhibition in vivo at 20 mg/kg in the data set on Rattus norvegicus [5] of 0%.

As a reminder, the ED50 is the dose at which the effect has come halfway, by size or by number of responders. In the case of `Oc1nc(-c2ccc(F)cc2)c(CCN2CCN(c3ccc(Cl)cc3Cl)CC2)o1`, the inhibition in vivo at 40 mg/kg with Rattus norvegicus [6] turned out to be 0%; in the data set on Mus musculus [8] it was 45%; in the data set with Rattus norvegicus [9], 0%. Also, the LD50 in [1] was 1000 mg/kg. In the data set on Mus musculus [7], this compound came in with an ED50 of 23.9 mg/kg.

Regarding `CCn1c(-c2ccc(F)cc2)c(CCN2CCN(c3ccccc3)CC2)oc1=O`, in data set [1], the LD50 turned out to be 750 mg/kg. The ED50 with Mus musculus [7] stood at 17 mg/kg; in the data set with Rattus norvegicus [10], 75 mg/kg; with Mus musculus [11], 15.4 mg/kg. This compound showed an inhibition in vivo at 150 mg/kg in the data set on Rattus norvegicus [12] of 0%.

The record behind these values is ChEMBL document CHEMBL1124344, “5-Piperazinylalkyl-2(3H)-oxazolones with neuroleptic activity” (J Med Chem, 1989).
